Experimental data as given in ChEMBL document CHEMBL3286391, “High content screening of diverse compound libraries identifies potent modulators of tubulin dynamics” (ACS Med Chem Lett, 2014).
Calls of active or inactive are those of the source. The calls are words filed in the database; no cut-off is given here.

Tests used:
[1] = tested on: U2OS; assay: Induction of mitotic arrest in human U2OS cells assessed as mitotic index after 20 hrs by microscopic analysis
[2] = tested on: U2OS; assay: Growth inhibition of human U2OS cells after 72 hrs by sulforhodamine B assay; assay type: functional
Procedure, shortened: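 GI50 in U2OS cells. Mean of at least two independent experiments, each in triplicate.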

[3] = target: Tubulin (Homo sapiens) (UniProt P68371+Q9H4B7+P0DPH7+P68366+Q13509+Q71U36+P04350+Q3ZCM7+P07437+P68363+Q9BQE3+Q6PEY2+Q13885+Q9BVA1+Q9BUF5); assay: Binding affinity to tubulin in human U2OS cells assessed as disruption of tubulin network at 100 nM after 20 hrs by DAPI staining-based confocal microscopic analysis; assay type: cell-based
Procedure, shortened: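 U2OS cells treated with compound, then stained with DAPI and an α-tubulin antibody. Tubulin network imaged by confocal microscopy.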

[4] = Solubility of the compound at >1 uM; assay type: physicochemical
[5] = species on record: Sus scrofa; assay: Displacement of colchicine from porcine alpha/beta tubulin assessed as decrease in colchicine fluorescence intensity at 5 to 20 uM after 1 hr by spectrophotometric analysis relative to control
Procedure, shortened: (§1)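 Colchicine (3 μM), tubulin (3 μM) and compound incubated 1 h at 37 °C. Colchicine fluorescence intensity read at ex/em 365/435 nm. Nocodazole served as positive control. Mean ± s.e.m. of one experiment run in triplicate.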

[6] = species on record: Sus scrofa; assay: Inhibition of porcine alpha/beta tubulin polymerization at 10 uM after 1 hr by spectrophotometric analysis
Procedure, shortened: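 Tubulin (3 mg/mL) incubated with compound (10 μM) and GTP at 37 °C for 1 h to monitor polymerization.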

[7] = species on record: Sus scrofa; assay: Displacement of colchicine from porcine alpha/beta tubulin assessed as decrease in colchicine fluorescence intensity after 1 hr by spectrophotometric analysis
Procedure, shortened: as §1

[8] = species on record: Sus scrofa; assay: Displacement of BODIPY-FL-vinblastine from porcine alpha/beta tubulin at 20 to 60 uM after 20 hrs by fluorescence polarization assay
Procedure, shortened: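 Fluorescence polarization assay with FL-BODIPY-vinblastine tracer (2 μM) and tubulin (2 μM). Unlabeled vinblastine served as positive control. Ex/em 485/520 nm. Mean ± s.e.m. of one experiment run in triplicate.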

[9] = Stability of the compound; assay type: physicochemical
[10] = Solubility of the compound; assay type: physicochemical
[11] = tested on: U2OS; assay: Induction of mitotic arrest in human U2OS cells at 50 uM after 72 hrs by microscopic analysis relative to control; assay type: functional; conditions: in the assay text read “after 20 hrs” for “after 72 hrs”
Procedure, shortened: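 Primary screen in U2OS cells at a single 50 μM concentration, in triplicate. Cells stained for phospho-histone H3 with Hoechst counterstain and imaged by automated high content microscopy. Percentage of mitotically arrested cells calculated by algorithm.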

[12] = tested on: U2OS; assay: Induction of mitotic arrest in human U2OS cells assessed as mitotic index after 72 hrs by microscopic analysis; assay type: functional, cell-based; conditions: in the assay text read “after 20 hrs” for “after 72 hrs”
Procedure, shortened: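 Phenotypic high content assay in U2OS osteosarcoma cells. Cells stained for phosphorylated histone H3 (mitotic marker) and Hoechst, imaged on an automated high content microscope. An algorithm scores the percentage of cells arrested in mitosis. MI EC50 is the mean of at least two independent experiments, each in triplicate.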

| EC50 [1] [nM] | GI50 [2] [nM] | SMILES | also measured |
| --- | --- | --- | --- |
| 12900 |  | CC(=O)c1ccccc1-c1ccc(CC(=O)NCc2ccco2)cc1 |  |
| > 40000 |  | COc1cc(-c2ccc(CC(=O)NCc3ccco3)cc2)cc(OC)c1OC |  |
| 16600 |  | O=C(Cc1ccc(-c2ccccc2)cc1)NCc1ccncc1 |  |
| 526 | 111 | N#Cc1ccc(-c2ccc(CC(=O)NCc3ccco3)cc2)cc1 | inhibition [6]: Active |
| 250 |  | O=C(Cc1ccc(-c2ccccc2)cc1)NCc1ccccc1 |  |
| > 40000 |  | CC(C)CNC(=O)Cc1ccc(-c2ccccc2)cc1 |  |
| 510 | 150 | O=C(Cc1ccc(-c2ccccc2)cc1)NCc1ccco1 | Activity [11]: 40%; inhibition [6]: Active; inhibition [12]: Dose-dependent effect |
| > 20000 |  | O=C(Cc1ccc(-c2ccc(C(=O)O)cc2)cc1)NCc1ccco1 |  |
| 101 | 46 | CC(C)CNC(=O)c1ccc(-c2ccc(CC(=O)NCc3ccco3)cc2)cc1 |  |
| 81 | 27 | COC(=O)c1ccc(-c2ccc(CC(=O)NCc3ccccc3)cc2)cc1 |  |
| > 40000 |  | O=C(NCc1ccco1)c1cnc2ccccc2c1 |  |
| 144 | 31 | O=C(Cc1ccc(-c2ccc3c(c2)OCO3)cc1)NCc1ccco1 |  |
| 29900 |  | CN(Cc1ccccc1)C(=O)Cc1ccc(-c2ccccc2)cc1 |  |
| 1170 | 603 | COc1c(C)cc(-c2ccc(CC(=O)NCc3ccco3)cc2)cc1C |  |
| > 40000 |  | C[C@H](NC(=O)Cc1ccc(-c2ccccc2)cc1)c1ccccc1 |  |
| > 40000 |  | O=C(Cc1ccc(-c2ccccc2)cc1)Nc1ccccc1 |  |
| 490 | 120 | CC(=O)Nc1cccc(-c2ccc(CC(=O)NCc3ccco3)cc2)c1 |  |
| > 40000 |  | O=C(NCc1ccco1)c1cc2ccccc2o1 |  |
| 76 | 24 | CC(=O)c1ccc(-c2ccc(CC(=O)NCc3ccco3)cc2)cc1 |  |

More lines, now with the values behind:

| SMILES | EC50 [1] [nM] | GI50 [2] [nM] | also measured |
| --- | --- | --- | --- |
| Cc1ccc(-c2ccc(CC(=O)NCc3ccco3)cc2)cc1F | 340 | 100 |  |
| CC(=O)c1ccc(-c2ccc(CC(=O)NCc3ccccc3)cc2)cc1 | 28 | 11 | Activity [3]: Active; solubility [4]: Insoluble |
| CNC(=O)c1ccc(-c2ccc(CC(=O)NCc3ccco3)cc2)cc1 | 51 | 21 | Imax [5]: 45%; inhibition [6]: Active; inhibition [7]: Dose-dependent effect; Activity [3]: Active; inhibition [8]: inactive; Stability [9]: Stable; solubility [10]: soluble |
| COc1ccc(CNC(=O)Cc2ccc(-c3ccccc3)cc2)cc1 | 1900 |  |  |
| C[C@@H](NC(=O)Cc1ccc(-c2ccccc2)cc1)c1ccccc1 | 4830 |  |  |
| O=C(Cc1ccc(-c2ccccc2)cc1)NCc1ccccn1 | 9700 |  |  |
| O=C(Cc1ccc2ccccc2c1)NCc1ccco1 | 12900 |  |  |
| O=C(NCc1ccco1)c1ccccc1-c1ccccc1 | > 40000 |  |  |
| O=C(NCc1ccco1)c1ccc(C(=O)c2ccccc2)cc1 | > 40000 |  |  |
| O=C(Cc1ccc(-c2ccc(OC(F)(F)F)cc2)cc1)NCc1ccco1 |  | 120 |  |
| O=C(NCc1ccco1)c1ccc(-c2ccccc2)cc1 | > 40000 |  |  |
| COC(=O)Nc1nc2cc(C(=O)c3cccs3)ccc2[nH]1 [NOCODAZOLE] | 50 |  | Imax [5]: 85%; inhibition [6]: Active |
| COC(=O)c1ccc(-c2ccc(CC(=O)NCc3ccco3)cc2)cc1 | 73 | 24 |  |
| O=C(Cc1ccc(-c2ccccc2)cc1)NCc1cccc(Br)c1 | > 40000 |  | inhibition [6]: inactive |
